From ChEMBL document CHEMBL1121899, “Biological activities of photoaffinity labeling analogues of kinins and their irreversible effects on kinin receptors” (1981)
Values belong to the compound of their own block, whether it stands above or below them. Where a SMILES comes first, the peptide text is derived from it.

How the values were obtained:
Type in all cases: functional
[1] = organism: Oryctolagus cuniculus; experiment: The compound was tested in vitro on rabbit aorta for residual response in presence of ultraviolet light
Method in brief: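 Aorta strips in cycloheximide were challenged twice with [des-Arg⁹]BK and checked with 3 µM noradrenaline and 0.2 µM [Sar¹]angiotensin II. They were then incubated with 100 µM (4'-amino)Phe plus the photolabel and irradiated 10 min around 365 nm (18 mW/cm²). This was done once or twice. Residual [des-Arg⁹]BK response at 60 min was expressed as percent of reference tissues.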

[2] = organism: Oryctolagus cuniculus; experiment: In vitro 50 % Maximal response in rabbit aorta expressing B1 receptor; conditions: read-out: ED50 (the source's name)
[3] = target: T1, B1 bradykinin receptor (Homo sapiens) (UniProt P46663); experiment: Intrinsic activity was determined; conditions: Oryctolagus cuniculus
T1 sequence (whole entry): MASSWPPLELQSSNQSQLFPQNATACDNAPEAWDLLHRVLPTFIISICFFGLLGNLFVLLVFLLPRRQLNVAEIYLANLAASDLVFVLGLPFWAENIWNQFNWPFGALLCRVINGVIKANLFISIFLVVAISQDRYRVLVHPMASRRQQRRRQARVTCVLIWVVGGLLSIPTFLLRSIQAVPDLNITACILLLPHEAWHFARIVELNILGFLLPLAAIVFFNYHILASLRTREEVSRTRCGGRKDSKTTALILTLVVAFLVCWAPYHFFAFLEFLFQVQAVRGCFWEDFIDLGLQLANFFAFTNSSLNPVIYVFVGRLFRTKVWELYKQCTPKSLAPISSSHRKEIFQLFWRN

[4] = organism: Oryctolagus cuniculus; experiment: Competitive protection towards rabbit aorta in the presence of light
Method in brief: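 Rabbit aorta strips (B1), with cycloheximide 10 µg/mL present after 3 h equilibration. Tissue pretreated with 50 µM [Leu⁸,des-Arg⁹]BK before the photolabel, scavenger (4'-amino)Phe 100 µM, and 10 min irradiation around 365 nm (18 mW/cm²). Residual [des-Arg⁹]BK response read 60 min after treatment, relative to reference tissues.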

[5] = target: T2, B2 bradykinin receptor (Homo sapiens) (UniProt P30411); experiment: Percent agonistic activity in rabbit jugular vein expressing B2 receptor relative to bradykinin; conditions: Oryctolagus cuniculus
T2 sequence (whole entry): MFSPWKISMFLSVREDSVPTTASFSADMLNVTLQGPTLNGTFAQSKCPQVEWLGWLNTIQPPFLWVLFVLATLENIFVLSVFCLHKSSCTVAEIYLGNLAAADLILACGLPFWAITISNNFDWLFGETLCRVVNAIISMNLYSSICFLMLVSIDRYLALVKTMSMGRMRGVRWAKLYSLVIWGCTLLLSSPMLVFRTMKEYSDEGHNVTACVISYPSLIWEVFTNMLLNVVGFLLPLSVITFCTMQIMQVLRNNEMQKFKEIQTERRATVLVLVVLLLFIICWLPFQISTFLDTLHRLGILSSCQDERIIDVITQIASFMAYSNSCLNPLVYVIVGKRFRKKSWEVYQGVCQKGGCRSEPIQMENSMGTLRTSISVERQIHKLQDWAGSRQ
Method in brief: (§1)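 Isolated rabbit jugular vein strips were equilibrated about 2 h with protease inhibitor SQ 14225 (100 ng/mL) under incandescent light, with no UV. pD₂ was taken as −log of the half-maximal concentration. Relative affinity is given as percent of BK. Specificity was checked by desensitization with BK or an analogue. Antagonists were given as pA₂ from the ID₅₀ that reduces a double agonist dose to a single-dose response.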

[6] = target: T2, B2 bradykinin receptor (Homo sapiens); experiment: In vitro 50 % Maximal response in jugular vein expressing B2 receptor; conditions: Oryctolagus cuniculus; method in brief: as §1

EC50 [2]: 0.068 µM
Alpha E [3]: 1
Compound: NC(N)=NCCC[C@H](N)C(=O)N1CCC[C@H]1C(=O)N1CCC[C@H]1C(=O)NCC(=O)N[C@@H](Cc1ccccc1)C(=O)N[C@@H](CO)C(=O)N1CCC[C@H]1C(=O)N[C@@H](Cc1ccccc1)C(=O)O
Response [1]: 85%

EC50 [2]: 4.65 µM
Alpha E [3]: 1
Compound: NC(N)=NCCC[C@H](N)C(=O)N1CCC[C@H]1C(=O)N1CCC[C@H]1C(=O)NCC(=O)N[C@@H](Cc1ccccc1)C(=O)N[C@@H](CO)C(=O)N1CCC[C@H]1C(=O)N[C@@H](Cc1ccc(N)cc1)C(=O)O

EC50 [2]: 0.437 µM
Alpha E [3]: 1
Compound: NC(N)=NCCC[C@H](N)C(=O)N1CCC[C@H]1C(=O)N1CCC[C@H]1C(=O)NCC(=O)N[C@@H](Cc1ccc([N+](=O)[O-])cc1)C(=O)N[C@@H](CO)C(=O)N1CCC[C@H]1C(=O)N[C@@H](Cc1ccccc1)C(=O)O
Response [1]: 92%

EC50 [2]: > 100 µM
Compound: NC(N)=NCCC[C@H](N)C(=O)N1CCC[C@H]1C(=O)N1CCC[C@H]1C(=O)NCC(=O)N[C@@H](Cc1ccccc1)C(=O)N[C@@H](CO)C(=O)N1CCC[C@H]1C(=O)N[C@@H](Cc1ccc([N+](=O)[O-])cc1)C(=O)O
Response [1]: 76%
Competitive protection [4]: 75

Alpha E [3]: 0
Compound: CC(C)C[C@H](NC(=O)[C@@H]1CCCN1C(=O)[C@H](CO)NC(=O)[C@H](Cc1ccccc1)NC(=O)CNC(=O)[C@@H]1CCCN1C(=O)[C@@H]1CCCN1C(=O)[C@@H](N)CCCN=C(N)N)C(=O)O

Alpha E [3]: 1
Compound: COc1ccc(C[C@H](NC(=O)[C@@H]2CCCN2C(=O)[C@H](CO)NC(=O)[C@H](Cc2ccccc2)NC(=O)CNC(=O)[C@@H]2CCCN2C(=O)[C@@H]2CCCN2C(=O)[C@@H](N)CCCN=C(N)N)C(=O)O)cc1 (H-RPPGFSPY(Me)-OH)

Relative affinity [5]: 65%
Alpha E [3]: 1
Compound: COc1ccc(C[C@H](NC(=O)[C@@H]2CCCN2C(=O)[C@H](CO)NC(=O)[C@H](Cc2ccccc2)NC(=O)CNC(=O)[C@@H]2CCCN2C(=O)[C@@H]2CCCN2C(=O)[C@@H](N)CCCN=C(N)N)C(=O)N[C@@H](CCCN=C(N)N)C(=O)O)cc1 (H-RPPGFSPY(Me)R-OH)

Alpha E [3]: 1
Compound: COc1ccc(C[C@H](NC(=O)CNC(=O)[C@@H]2CCCN2C(=O)[C@@H]2CCCN2C(=O)[C@@H](N)CCCN=C(N)N)C(=O)N[C@@H](CO)C(=O)N2CCC[C@H]2C(=O)N[C@@H](Cc2ccccc2)C(=O)O)cc1 (H-RPPGY(Me)SPF-OH)

Relative affinity [5]: 23%
Alpha E [3]: 1
Compound: NC(N)=NCCC[C@H](NC(=O)[C@H](CC1CCCCC1)NC(=O)[C@@H]1CCCN1C(=O)[C@H](CO)NC(=O)[C@H](Cc1ccccc1)NC(=O)CNC(=O)[C@@H]1CCCN1C(=O)[C@@H]1CCCN1C(=O)[C@@H](N)CCCN=C(N)N)C(=O)O (HELM PEPTIDE1{R.P.P.G.F.S.P.[Cha].R}$$$$V2.0)

ED50 [6]: > 100 µM
Relative affinity [5]: < 0.01%
Compound: N=C(N)NCCC[C@H](NC(=O)[C@H](Cc1ccccc1)NC(=O)[C@@H]1CCCN1C(=O)[C@H](CO)NC(=O)[C@H](Cc1cc(I)c(N)c(I)c1)NC(=O)CNC(=O)[C@@H]1CCCN1C(=O)[C@@H]1CCCN1C(=O)[C@@H](N)CCCNC(=N)N)C(=O)O (HELM PEPTIDE1{R.P.P.G.[Nc1c(I)cc(C[C@H](N[*:1])C(=O)[*:2])cc1I].S.P.F.R}$$$$V2.0)

Relative affinity [5]: 0.04%
Compound: H-RPPGFSPDR-OH

Relative affinity [5]: 3.5%
Alpha E [3]: 1
Compound: H-RPPGFSPYR-OH

Alpha E [3]: 1
Compound: H-RPPGLSPF-OH

Continued, compound first:

Compound: NC(N)=NCCC[C@H](N)C(=O)N1CCC[C@H]1C(=O)N1CCC[C@H]1C(=O)NCC(=O)N[C@@H](Cc1ccc(N)cc1)C(=O)N[C@@H](CO)C(=O)N1CCC[C@H]1C(=O)N[C@@H](Cc1ccccc1)C(=O)O
EC50 [2]: 5.46 µM
Alpha E [3]: 1

Compound: N#[N+]c1ccc(C[C@H](NC(=O)CNC(=O)[C@@H]2CCCN2C(=O)[C@@H]2CCCN2C(=O)[C@@H](N)CCCN=C(N)N)C(=O)N[C@@H](CO)C(=O)N2CCC[C@H]2C(=O)N[C@@H](Cc2ccccc2)C(=O)O)cc1
EC50 [2]: 3.75 µM
Alpha E [3]: 1

Compound: [N-]=[N+]=Nc1ccc(C[C@H](NC(=O)CNC(=O)[C@@H]2CCCN2C(=O)[C@@H]2CCCN2C(=O)[C@@H](N)CCCN=C(N)N)C(=O)N[C@@H](CO)C(=O)N2CCC[C@H]2C(=O)N[C@@H](Cc2ccccc2)C(=O)O)cc1
Response [1]: 90%
EC50 [2]: 0.461 µM
Alpha E [3]: 1

Compound: COc1ccc(C[C@H](NC(=O)CNC(=O)[C@@H]2CCCN2C(=O)[C@@H]2CCCN2C(=O)[C@@H](N)CCCN=C(N)N)C(=O)N[C@@H](CO)C(=O)N2CCC[C@H]2C(=O)N[C@@H](Cc2ccccc2)C(=O)N[C@@H](CCCN=C(N)N)C(=O)O)cc1 (H-RPPGY(Me)SPFR-OH)
Relative affinity [5]: 14%
Alpha E [3]: 1

Compound: NC(N)=NCCC[C@H](N)C(=O)N1CCC[C@H]1C(=O)N1CCC[C@H]1C(=O)NCC(=O)N[C@@H](Cc1ccccc1)C(=O)N[C@@H](CO)C(=O)N1CCC[C@H]1C(=O)N[C@@H](CC1CCCCC1)C(=O)O (HELM PEPTIDE1{R.P.P.G.F.S.P.[Cha]}$$$$V2.0)
Alpha E [3]: 0

Compound: NC(N)=NCCC[C@H](NC(=O)[C@H](Cc1cc(I)c(N)c(I)c1)NC(=O)[C@@H]1CCCN1C(=O)[C@H](CO)NC(=O)[C@H](Cc1ccccc1)NC(=O)CNC(=O)[C@@H]1CCCN1C(=O)[C@@H]1CCCN1C(=O)[C@@H](N)CCCN=C(N)N)C(=O)O (HELM PEPTIDE1{R.P.P.G.F.S.P.[Nc1c(I)cc(C[C@H](N[*:1])C(=O)[*:2])cc1I].R}$$$$V2.0)
ED50 [6]: > 100 µM
Relative affinity [5]: < 0.01%

Compound: NC(N)=NCCC[C@H](NC(=O)[C@H](Cc1ccc(N)cc1)NC(=O)[C@@H]1CCCN1C(=O)[C@H](CO)NC(=O)[C@H](Cc1ccccc1)NC(=O)CNC(=O)[C@@H]1CCCN1C(=O)[C@@H]1CCCN1C(=O)[C@@H](N)CCCN=C(N)N)C(=O)O (HELM PEPTIDE1{R.P.P.G.F.S.P.[Nc1ccc(C[C@H](N[*:1])C(=O)[*:2])cc1].R}$$$$V2.0)
ED50 [6]: 0.0195 µM
Relative affinity [5]: 9%
Alpha E [3]: 1

Compound: NC(N)=NCCC[C@H](NC(=O)[C@H](Cc1ccccc1)NC(=O)[C@@H]1CCCN1C(=O)[C@H](CO)NC(=O)[C@H](CC1CCCCC1)NC(=O)CNC(=O)[C@@H]1CCCN1C(=O)[C@@H]1CCCN1C(=O)[C@@H](N)CCCN=C(N)N)C(=O)O (HELM PEPTIDE1{R.P.P.G.[Cha].S.P.F.R}$$$$V2.0)
Relative affinity [5]: 23%
Alpha E [3]: 1

Compound: NC(N)=NCCC[C@H](N)C(=O)N1CCC[C@H]1C(=O)N1CCC[C@H]1C(=O)NCC(=O)N[C@@H](CC1CCCCC1)C(=O)N[C@@H](CO)C(=O)N1CCC[C@H]1C(=O)N[C@@H](Cc1ccccc1)C(=O)O (HELM PEPTIDE1{R.P.P.G.[Cha].S.P.F}$$$$V2.0)
Alpha E [3]: 1

Compound: NC(N)=NCCC[C@H](NC(=O)[C@H](Cc1ccccc1)NC(=O)[C@@H]1CCCN1C(=O)[C@H](CO)NC(=O)[C@H](Cc1ccc(N)cc1)NC(=O)CNC(=O)[C@@H]1CCCN1C(=O)[C@@H]1CCCN1C(=O)[C@@H](N)CCCN=C(N)N)C(=O)O (HELM PEPTIDE1{R.P.P.G.[Nc1ccc(C[C@H](N[*:1])C(=O)[*:2])cc1].S.P.F.R}$$$$V2.0)
ED50 [6]: 0.057 µM
Relative affinity [5]: 3%
Alpha E [3]: 1

Compound: [N-]=[N+]=Nc1ccc(/N=N/c2cc(C[C@H](NC(=O)CNC(=O)[C@@H]3CCCN3C(=O)[C@@H]3CCCN3C(=O)[C@@H](N)CCCN=C(N)N)C(=O)N[C@@H](CO)C(=O)N3CCC[C@H]3C(=O)N[C@@H](Cc3ccccc3)C(=O)O)ccc2O)cc1 (HELM PEPTIDE1{R.P.P.G.[[N-]=[N+]=Nc1ccc(/N=N/c2cc(C[C@H](N[*:1])C(=O)[*:2])ccc2O)cc1].S.P.F}$$$$V2.0)
Response [1]: 69%
EC50 [2]: 1.28 µM
Alpha E [3]: 1

Compound: H-RPPGASPF-OH
Alpha E [3]: 1

Compound: H-RPPGASPFR-OH
Relative affinity [5]: 0.1%
Alpha E [3]: 1

Compound: H-RPPGDSPFR-OH
Relative affinity [5]: 0.08%

Compound: H-RPPGFSPA-OH
Alpha E [3]: 0

Compound: H-RPPGFSPAR-OH
Relative affinity [5]: 0.01%
Alpha E [3]: 1

Compound: H-RPPGFSPLR-OH
Relative affinity [5]: 0.1%
Alpha E [3]: 1

Compound: H-RPPGFSPY-OH
Alpha E [3]: 1

Compound: H-RPPGLSPFR-OH
Relative affinity [5]: 8%
Alpha E [3]: 1

Compound: H-RPPGYSPF-OH
EC50 [2]: 0.869 µM
Alpha E [3]: 1

Compound: H-RPPGYSPFR-OH
Relative affinity [5]: 0.3%
Alpha E [3]: 1
